{"source": "paper PMC4123212", "about": "(Chemistry & biology, 2014)", "key": {"Erk2^WT [1]": {"target": "T1, Erk2^WT (Rattus norvegicus, UniProt P63086)", "experiment": "Activation inhibition assay", "assay_type": "biochemical", "conditions": "ELISA"}, "Erk2^DS1 [2]": {"target": "T2, Erk2^DS1 (Rattus norvegicus, UniProt P63086, C164L/Q103T)", "experiment": "Activation inhibition assay", "assay_type": "biochemical", "conditions": "Erk2^DS1, ATP 5 µM, bis-phosphorylated Erk2 by ELISA", "procedure,_shortened": "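Erk2 variant preincubated 30 min at RT with ATP (5 µM) and titrated test compound (2% DMSO) in 50 mM MOPS pH 7.4, 10 mM MgCl2, 1 mM DTT, 0.001% Tween 20, 0.1 mg/mL BSA. MEK2 then added and incubated at RT; enzyme levels and times set by linearity. Quenched with 20 mM EDTA, plate-bound overnight at 4 °C, then anti-phospho-Erk2/HRP ELISA. EC50 from nonlinear regression; triplicates.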"}, "Erk2^WT [3]": {"target": "T1, Erk2^WT", "experiment": "DUSP6 activation inhibition", "assay_type": "biochemical", "conditions": "inhibitor 5 µM, 4-MUP turnover", "procedure,_shortened": "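DUSP6 (140 nM) added for 1 h at RT, then 4-MUP (250 µM). Fluorescence read at Ex/Em 355/460 nm after 2 h at RT; Erk2-free wells used as background.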"}, "phospho-Erk2^WT": {"target": "phospho-Erk2^WT (Rattus norvegicus, UniProt P63086)", "experiment": "Phosphatase inhibition: DUSP6-mediated dephosphorylation", "assay_type": "biochemical", "conditions": "ELISA"}, "Erk2^WT [4]": {"target": "T1, Erk2^WT", "conditions": "Ki values reported previously, ref Hari et al., 2013; cited from earlier work"}, "Erk2^DS1 [5]": {"target": "T2, Erk2^DS1", "experiment": "Activation inhibition assay", "assay_type": "biochemical", "conditions": "Erk2^DS1, PhosTag-acrylamide PAGE", "procedure,_shortened": "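This run uses the MOPS/MgCl2 activation setup (ATP 5 µM, 30 min compound preincubation at RT) but with tenfold more MEK2. Reactions were stopped in SDS loading buffer without EDTA. Erk2 phospho-forms were resolved by SDS-PAGE in gels containing 50 µM PhosTag-acrylamide and 100 µM MnCl2.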"}, "Erk2^DS2 (Q103A/C164L)": {"target": "Erk2^DS2 (Q103A/C164L) (Rattus norvegicus, UniProt P63086, C164L/Q103A)", "conditions": "ref Hari et al., 2013; cited from earlier work"}, "[6]": {"target": "GFP-tagged Erk2^DS1 in HEK293 cells (Rattus norvegicus, UniProt P63086, C164L/Q103T)", "experiment": "In-cell activation inhibition, EGF-stimulated HEK293 cells", "assay_type": "cell-based", "conditions": "2 at 100-1000 nM, SB203580 1000 nM, immunoblot", "procedure,_shortened": "(§1)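 Low-passage HEK293 transiently transfected with GFP-Erk2 plasmid, split next day into 96-well format, serum-starved 24 h. Test compound added for 1 h at 37 °C (final 1% DMSO), then human EGF 50 ng/mL for 5 min at 37 °C. DMSO controls with and without EGF. Cells lysed by boiling in SDS loading buffer; SDS-PAGE, immunoblot for GFP and ppErk.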"}, "Erk2^DS1 (Q103T/C164L)": {"test_system": "Erk2^DS1 (Q103T/C164L)", "conditions": "ref Hari et al., 2013; cited from earlier work"}, "phospho-Erk2^DS2": {"target": "phospho-Erk2^DS2 (Rattus norvegicus, UniProt P63086, C164L/Q103A)", "experiment": "Phosphatase inhibition: DUSP6-mediated dephosphorylation", "assay_type": "biochemical", "conditions": "phospho-Erk2^DS2, relative to apo enzyme, ELISA"}, "[7]": {"target": "GFP-tagged Erk2^WT in HEK293 cells (Rattus norvegicus, UniProt P63086)", "experiment": "In-cell activation inhibition, EGF-stimulated HEK293 cells", "assay_type": "cell-based", "conditions": "2 at 100-1000 nM, SB203580 1000 nM, immunoblot", "procedure,_shortened": "as §1"}}, "data": [{"smiles": "C[S+]([O-])c1ccc(-c2nc(-c3ccncc3)c(-c3ccc(F)cc3)[nH]2)cc1", "note": "(centres unmarked) [SB203580]", "values": [{"measurement": "Decrease in the amount of activation loop phosphorylated Erk2 (MEK2)", "setting": "Erk2^WT [1]", "result": "neither 2 nor SB203580 lead to a significant decrease"}, {"measurement": "Inhibition of dual phosphorylation of Erk2's activation loop by MEK2", "setting": "Erk2^DS1 [2]", "result": "only a minimal effect"}, {"measurement": "Effect on Erk2-mediated activation of DUSP6", "setting": "Erk2^WT [3]", "result": "none of these ligands affected"}, {"measurement": "Effect on DUSP6-mediated dephosphorylation", "setting": "phospho-Erk2^WT", "result": "none of the inhibitors affected"}, {"measurement": "Inhibition of wild type Erk2", "setting": "Erk2^WT [4]", "result": "very weakly inhibited"}, {"measurement": "Formation of bis-phosphorylated Erk2 (MEK2)", "setting": "Erk2^DS1 [5]", "result": "comparable levels of bis-phosphorylation"}, {"measurement": "Sensitivity of drug sensitive Erk2 mutant to inhibitor", "setting": "Erk2^DS2 (Q103A/C164L)", "result": "highly sensitive"}, {"measurement": "Cellular Erk2 activation upon EGF stimulation", "setting": "[6]", "result": "had no effect"}, {"measurement": "Sensitivity of drug sensitive Erk2 mutant to inhibitor", "setting": "Erk2^DS1 (Q103T/C164L)", "result": "highly sensitive"}, {"measurement": "Effect on DUSP6-mediated dephosphorylation of the TxY motif", "setting": "phospho-Erk2^DS2", "result": "enhanced the phosphatase activity of DUSP6"}, {"measurement": "Cellular Erk2 activation upon EGF stimulation", "setting": "[7]", "result": "not affected"}]}]}
